DNMT1 inh: DNMT1 (human) enzyme inhibition | 0.83% of 360,000 active | DNMT1 molecular beacon, Hinp1I cleavage, fluorescence | AID 588458 | inhibition (reported as % activation of signal), % at 10 µM; in the data active means inhibition above about 50%
SUMO1-SIM PPI: modulators of human SUMO1-mediated protein-protein interactions; P63165; SUMO1 binding to a labelled peptide, TR-FRET, 1 h; inhibition, % at 20 µM; 0.33% of 360,000 active; AID 602429; in the data active means inhibition above about 37%
Target sequence (P63165 whole entry, looked up): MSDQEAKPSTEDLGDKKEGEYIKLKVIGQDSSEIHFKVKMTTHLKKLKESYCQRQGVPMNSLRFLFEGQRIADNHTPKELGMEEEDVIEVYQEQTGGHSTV
Scp-1 inhibitor: blocks human Scp-1 phosphatase activity | 0.88% of 340,000 active | inhibition, % at 20 µM | Recombinant Scp1, phosphopeptide, malachite green phosphate absorbance | Q9GZU7;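 active means inhibition above about 50% at 20 µM, limit read from the data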;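 further: plate controls were DMSO wells with enzyme for no effect and wells lacking enzyme for full effect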
Target sequence (Q9GZU7 76-261 limits assumed): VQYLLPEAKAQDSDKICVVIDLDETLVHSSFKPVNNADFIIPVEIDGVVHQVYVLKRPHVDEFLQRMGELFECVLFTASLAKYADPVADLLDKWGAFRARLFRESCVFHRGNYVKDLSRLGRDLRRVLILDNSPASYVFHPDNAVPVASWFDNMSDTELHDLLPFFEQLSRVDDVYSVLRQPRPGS
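System: truncated SCP-1 phosphatase (76-261aa); medium: Tris acetate buffer pH 5.5 with MgCl2 and Tween-20; incubation: 45 min room-temperature reaction, 5 min colour, 30 min stabiliser; compound: single 20 µM dose, 1% DMSO; reagent: Phosphorylated 17-residue peptide substrate; read-out: % inhibition at 20 µM; technique: colorimetric free-phosphate detection, absorbance 630 nm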
LMPTP inh: LMPTP (human) inhibition | AID 651560 | 0.22% of 360,000 active | recombinant LMPTP-A, OMFP fluorogenic substrate, fluorescence intensity | inhibition, % at 20 µM;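 active means compounds that cut the enzyme signal by at least half of the control window in the single-dose screen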;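 further: plate controls were DMSO wells with enzyme plus substrate for no effect and substrate without enzyme for full effect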
Target sequence (P24666 whole entry, looked up): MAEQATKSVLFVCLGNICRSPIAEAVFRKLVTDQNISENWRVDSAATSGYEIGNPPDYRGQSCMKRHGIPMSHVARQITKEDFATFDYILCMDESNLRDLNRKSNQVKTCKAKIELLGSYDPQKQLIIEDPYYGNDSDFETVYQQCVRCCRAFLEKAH
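Assay system: LMPTP-A enzyme. Input: 0.625 nM LMPTP-A final. Probe or stimulus: 400 µM OMFP. Compound dosing: single 20 µM dose. Schedule: 50 min dark incubation at room temperature. Detection: fluorescence intensity of OMFP turnover product. Read-out: percent inhibition versus substrate-only and uninhibited controls. Benchmarks: no-enzyme low control, uninhibited high control.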
STEP block: inhibitors of human striatal-enriched phosphatase STEP. recombinant STEP, OMFP fluorogenic substrate, fluorescence. inhibition, % at 20 µM. 0.25% of 360,000 active. AID 588621;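 active means inhibition at 20 µM, scaled per plate between control wells, above about 37%, limit read from the data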;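 further: 0% = DMSO with enzyme and substrate and 100% = substrate only without enzyme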
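medium = Bis-Tris buffer pH 6.0, 2.5 mM DTT, 0.005% Tween 20 | test system = STEP (striatal-enriched tyrosine phosphatase) enzyme, cell-free | measure = normalized % inhibition | compound dosing = 20 µM, 1% DMSO | also added = 25 µM OMFP | schedule = reaction 20 min, ambient temperature | measured by = fluorescence read at 480 nm ex / 540 nm em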
CASP6 VEID inh: caspase-6 (human) enzyme inhibition; purified caspase-6, Z-VEID-R110 cleavage fluorescence; 0.53% of 350,000 active; P55212; AID 686996; inhibition, % at 12.5 µM;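 active means mean inhibition across replicates at least about 35%, with every replicate also reaching that limit, limit read from the data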;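 further: 0% = median of neutral control wells and 100% = no fluorescence left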
Numbers without * were called inactive; . = not tested or not shown; ! = a repeat was not active. This is a sample that favours compounds with a hit; in the whole collection about 1.7% have one here.

SMILES | DNMT1 inh | SUMO1-SIM PPI | Scp-1 inhibitor | LMPTP inh | STEP block | CASP6 VEID inh
COc1ccc(C(=O)NCCc2nc3cc([N+](=O)[O-])ccc3n2C)cc1 | 0.6 | -17.0 | -7.0 | -0.8 | -2.2 | 2.0
O=C(Cc1nnc(NC(=O)Nc2ccccc2)s1)NCc1ccccc1 | 8.6 | 3.1 | -6.3 | -0.4 | -3.4 | -1.2
CSc1cccc(NC(=O)CCc2ccccc2)c1 | 3.7 | 3.6 | -9.9 | -0.2 | 6.6 | 7.4
Oc1ccc(NCc2ccccc2OCc2ccccc2F)cc1 | -41.5 | 59.4* | -5.6 | 15.5 | 10.1 | .
COc1ccc(CCC(C)N2CCC(Oc3ccc(C(=O)N4CCCC4)cc3)CC2)cc1 (stereo unspecified) | 0.5 | -0.1 | 1.0 | 0.7 | -1.8 | -4.0
COc1cc(N)ccc1Nc1c2ccccc2nc2ccccc12 | -13.8 | -62.2 | . | 87.3* | 5.5 | .
Cc1ccc(C(O)c2nccn2C)o1 (stereo unspecified) | -4.8 | -1.8 | -7.7 | -1.8 | -2.5 | .
CCCCn1c(N)c(N(CCOC)C(=O)c2ccc(N3C(=O)c4ccccc4C3=O)cc2)c(=O)[nH]c1=O | 1.9 | -28.5 | -10.4 | -0.9 | 4.3 | -1.4
O=C(OCc1ccccc1)N1CCCC2CC1c1ccccc12 (stereo unspecified) | 3.5 | 0.5 | . | 0.8 | 0.8 | 53.8*
COC(=O)C1=C(C)N(Cc2ccccc2)C(=NCc2ccccc2)N[C@H]1c1cccc(F)c1 | 2.5 | -17.9 | -0.2 | 0.0 | 0.5 | 5.9
COC(=O)[C@]12C[C@H](CC(=O)NCC34CC5CC(CC(C5)C3)C4)C(=O)N(Cc3ccccc3)C1=C[C@H](C(C)(C)C)O[C@@H]2C | . | . | . | . | . | -7.6
CCCOc1ccc(-c2nn(-c3ccccc3)cc2/C=C2\SC(N)=NC2=O)cc1 | 55.2* | 10.9 | -5.0 | 0.4 | 3.7 | 1.1
CCC(=O)N1CCC1(C)C(=O)Nc1cccc2cccnc12 (stereo unspecified) | 1.5 | 1.9 | . | 0.5 | -1.3 | 78.0*
C[C@H]1CN([C@@H](C)CO)C(=O)Cc2cc(NC(=O)NC3CCCCC3)ccc2O[C@H]1CN(C)Cc1ccc(-c2ccccc2)cc1 | . | . | . | . | . | 42.0*
Nc1cc2cccnc2cc1Cl | 41.9 | 13.9 | -7.7 | 39.6 | 0.1 | 62.3*
COc1ccc(OC)c(NC(=O)COC(=O)c2ccc(S(=O)(=O)N3CCOCC3)cc2)c1 | -1.3 | 1.5 | -14.9 | 0.5 | -3.9 | .
COC(=O)c1c[nH]c2c1-c1cc(C(=O)OCc3ccccc3)n(S(=O)(=O)c3ccc(C)cc3)c1C(=O)C2=O | 96.2* | -0.7 | 4.7 | 60.3* | 5.3 | 2.1
CCO[C@@H]1OC(C(=O)O)=C[C@H](c2ccc(C(F)(F)F)cc2)[C@H]1CCCO | 3.0 | 0.5 | -0.2 | 1.5 | 2.5 | 4.4
COc1cccc(NC(=O)C2CC(=O)N=C(N)S2)c1 (stereo unspecified) | 1.6 | -2.6 | -7.2 | -1.9 | -0.2 | .
COc1cc(/C=C2/C(=O)CNC2=O)ccc1O | -3.3 | -33.7 | -1.1 | -0.9 | -1.2 | .
CC1CCCC(NC(=O)c2cccc(S(=O)(=O)NCc3ccccc3)c2)C1C (stereo unspecified) | 6.1 | -1.4 | -9.3 | 1.0 | 0.8 | -0.2
COc1cc2nc(CN3CCN(S(=O)(=O)c4ccccc4)CC3)[nH]c(=O)c2cc1OC | 0.4 | 6.4 | -2.0 | 0.2 | 2.1 | 1.2
CC(=O)c1ccccc1OCCCN1CCCCC1 | -0.8 | 0.3 | -7.6 | -0.6 | -5.8 | .
COc1cccc(S(=O)(=O)N2C[C@@H]3N[C@H](C2)C3c2ccc(-c3ccccc3C)cc2)c1 (stereo partly specified) | . | . | . | . | . | 36.8*!
O=c1cc2oc3cc(O)c(O)cc3c(-c3ccccc3O)c-2cc1O | 110.2* | 6.1 | 31.1 | 66.5* | 2.5 | .
O=C1CC(NS(=O)(=O)c2cccnc2)CN1c1ccc(F)cc1 (stereo unspecified) | 1.1 | 1.6 | 3.7 | -0.1 | -0.5 | 3.4

Assay outcomes from PubChem.
